Results collected from several papers.
CNR2: Cannabinoid receptor 2 (CNR2, Homo sapiens, UniProt P34972)
LIMK2: LIM domain kinase 2 (LIMK2, Homo sapiens, UniProt P53671)

Nc1ncc(-c2nc(N3CCOCC3)nc(N3CCOCC3)n2)c(C(F)F)n1  remaining binding (Membrane-associated tyrosine- and threonine-specific cdc2-inhibitory kinase (PKMYT1, Homo sapiens, UniProt Q99640); binding, competition with immobilised ligand; 10 µM): 98%
CCOC(=O)C(CC)(CCCSCCOCCOCCOCCNC(=O)OC(C)(C)C)NC(=O)c1ccc(C2CC2)c(Cc2ccc(F)cc2)n1 (stereo not shown)  Emax (CNR2; cAMP, agonist): 91%
Nc1ccc2cccc(O)c2n1  ΔTm (Methionyl-tRNA synthetase, putative (Trypanosoma brucei brucei, UniProt Q38C91); thermal stability, DSF; 800 µM): 1.8 °C
O=C(O)C(F)(F)C(F)(F)C(F)(F)C(F)(F)C(F)(F)C(F)(F)C(F)(F)F  Km (Solute carrier family 22 member 12 (SLC22A12, Homo sapiens, UniProt Q96S37); transporter uptake, substrate): 820 µM
Cc1nn(C)cc1-c1nc2c(N3CCN(Cc4ccc(Cl)cc4)CC3)c(Cl)cnc2[nH]1  remaining binding (Serine/threonine-protein kinase 35 (STK35, Homo sapiens, UniProt Q8TDR2); binding, competition with immobilised ligand; 1 µM): 75%
O=C(N1CCCCC1Cc1ccccc1)n1cc(-c2ccc(-c3ccccc3)cc2)nn1 (stereo not shown)  kinact (Diacylglycerol lipase-alpha (Mus musculus, UniProt Q6WQJ1); enzyme activity, inhibitor): 0.00133 s⁻¹
COc1ccc(S(=O)(=O)N(CC(=O)NO)CC(C)C)cc1  inhibition (72 kDa type IV collagenase (MMP2, Homo sapiens, UniProt P08253); enzyme activity, inhibitor; 1 µM): 100%
Cn1cc(-c2cccc(N3CCc4c(sc5c4CC(C)(C)C5)C3=O)c2CO)cc(Nc2ccncn2)c1=O  inhibition (LIMK2; enzyme activity, inhibitor; 1 µM): 6%
C#Cc1n[nH]c2c(-c3cn([C@@H](C)c4ccccn4)c(=O)[nH]c3=O)cc(F)cc12  inhibition (Serine/threonine-protein kinase haspin (HASPIN, Homo sapiens, UniProt Q8TF76); enzyme activity, inhibitor; 0.1 µM): 4.5%
COc1ncccc1-c1cnn2ccc(N3CCN(C(=O)OC(C)C)CC3)nc12  remaining binding (Epithelial discoidin domain-containing receptor 1 (DDR1, Homo sapiens, UniProt Q08345); binding, competition with immobilised ligand; 1 µM): 100%
CCN(CC)CCCC[C@H](NC(=O)[C@H](CC(C)C)NC(=O)[C@H](C)NC(=O)[C@H](Cc1ccccc1)NC(=O)c1ccc(C(C)(C)C)cc1)C(=O)N[C@@H](CO)C(=O)OC  ΔTm (Bromodomain-containing protein 9 (BRD9, Homo sapiens, UniProt Q9H8M2); thermal stability, DSF; 25 µM): 0.23 °C
Cn1cc(-c2cc(F)cc(N3CCn4c(cc5c4CCCC5)C3=O)c2CO)cc(Nc2ccc(N3CCN(C4COC4)CC3)cn2)c1=O  inhibition (LIMK2; enzyme activity, inhibitor; 0.1 µM): -3%
CCOC(=O)[C@](CC)(CCC[S+]([O-])CCOCCOCCNC(=O)OC(C)(C)C)NC(=O)c1ccc(C2CC2)c(Cc2ccc(F)cc2)n1 (stereo partly shown)  Emax (CNR2; cAMP, agonist): 93%
